Structures are written as SMILES. Hit rate of the full screen: of about 2,500 compounds, about 1,200 (48%) were called active.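 The calls were made as follows: active = mean activation above the low control average plus 3 SD, as set in the primary screen (cut at about 12% in these data); inactive = the rest.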 So high a share suggests a set chosen from earlier hits. Some of the results follow.

For this experiment, the target named is Troponin I, cardiac muscle (Homo sapiens) + Troponin T, cardiac muscle (Homo sapiens) + Troponin C, slow skeletal and cardiac muscles (Homo sapiens) (UniProt P19429+P45379+P63316). Briefly: calcium sensitizers of cardiac thin filaments – biochemical, IANBD-TnC fluorescence, triplicate, confirmation (AID 504383).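 Also: 0% = DMSO at 0.472 mM calcium and 100% = DMSO at 2.9 mM calcium.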 Particulars: IANBD-labeled cardiac RTF, Ca2+ sensitivity fluorescence; at 7.2 µM; active compounds read high; scaled from EC20 to saturating calcium; tested at EC20 calcium, 0.472 mM. The essentials: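 Material: labelled regulated thin filaments; Reagent: 0.472 mM calcium; Incubation: 15 min compound incubation with filaments at 25 °C; Detection: filament fluorescence intensity; Evaluation: fluorescence increase normalised to calcium controls; Benchmarks: low control EC20 calcium, high control EC100 calcium.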
For `COc1ccc(CCNC(=O)C2CC(c3c(Cl)cccc3Cl)=NO2)cc1` (centres undefined), the activation was 7.74% (inactive).
Then `O=C1CC(c2cccc(Oc3ccccc3)c2)NC(=O)N1` (centres undefined), with 6.43% (inactive); and `Cn1cccc1/C=C1\CCC/C(=C\c2cccn2C)C1=O`, with 15.9% (active).
Then `COC(=O)C1=C(C(=O)c2ccc(C)cc2)C(c2ccc(OC)c(OC)c2)n2nnnc2N1` (centres undefined), with 9.37% (inactive); and `O=c1[nH][nH]c(C(F)(F)F)c1C=NCc1ccccc1Cl`, with 33.6% (active); and `O=C(NC(=S)NCCN1CCOCC1)c1ccc(F)cc1`, with 72.6% (active).
Then `COc1ccc(/C=C2\CC/C(=C\c3ccc(OC)cc3OC)C2=O)c(OC)c1`, with 50.4% (active).
On to `CCC(=O)Nc1nc2c(c(=O)[nH]1)CCCC2`, for which the activation was 4.12% (inactive).
Then `COc1ccc(C2=NN(C(=O)CSc3ncccn3)C(c3ccc(C)cc3)C2)cc1` (centres undefined), with 505% (active); and `Cc1ccc(C)c(NC(=O)CCN2CCOCC2)c1`, with 0.21% (inactive).
Then `Cc1c2ccccc2nc2c(F)c(NCCO)c(F)c(F)c12`, with 159% (active); and `O=C1NC(c2ccccc2)=C(c2nc3ccccc3s2)C(c2ccc(O)cc2)N1` (centres undefined), with 2.85% (inactive).
Then `CCOc1cccc2c1OC(c1cc(OC)c(OC)c(OC)c1)N1N=C(c3ccc(C)o3)CC21` (centres undefined), with 11.7% (active); and `O=C(O)CCC(=O)NNC(=O)c1ccc(-c2ccccc2)cc1`, with 104% (active); and `c1ccc(Cn2c(-c3ccccc3)nc3nc4ccccc4nc32)cc1`, with 32.2% (active).
For the compound `CN(C)Cc1c(O)ccc2c1O/C(=C\C=C\c1ccccc1)C2=O`, the activation is 6.64% (inactive).
Then `CCOc1cc(C#N)ccc1OCC(=O)N1CCc2ccccc2C1`, with 12.3% (active).
Consider `O=C(c1ccccc1)c1ccccc1C(=O)c1ccccc1`, for which the activation is 12.7% (active).
Consider `C=CCOc1ccc(C2C(C(=O)c3cccs3)=C(O)C(=O)N2c2nnc(C)s2)cc1` (centres undefined), for which the activation was 15.5% (active).
Under `COc1ccc(/C=C2\SC(=S)N(CCCC(=O)Nc3ccccn3)C2=O)cc1OC` stands 9.09% (inactive).
Under `Cc1ccc(-c2nc(N)n(C(=O)c3cccnc3)n2)cc1` stands 148% (active); under `Cn1ncc(Cl)c1C(=O)Nc1cccc(Cl)c1`, 5.51% (inactive); under `CC(C)CNC(=S)NC(=O)c1ccccc1Cl`, 106% (active).
Under `CN1/C(=C\C=C2/SC(=S)NC2=O)C(C)(C)c2ccccc21` stands 10.1% (inactive); under `CN(C)C(=O)CN1C(=O)C2CCCCN2C(=O)c2ccccc21` (centres undefined), 9.05% (inactive); under `CCSc1cc(N2CCCC2)nc(-c2ccc(Cl)cc2)n1`, 6.74% (inactive).
Take `N=c1c2c(ncn1Cc1ccco1)Oc1cc(O)ccc1C2c1ccccc1` (centres undefined): the activation is 127% (active).
Then `CCOC(=O)c1c(C(C)(C)C)oc2ccc(OCC#N)cc12`, with 8.86% (inactive); and `CCc1ccc2c(c1)C(NC(C)=O)C(=O)N2CC` (centres undefined), with 6.29% (inactive); and `Cc1ccc(S(=O)(=O)c2cc(C#N)c(=O)[nH]c2N)cc1`, with 23.8% (active).
Under `N#C/C(=C\c1ccc(N2CCOCC2)o1)C(=O)N1CCOCC1` stands 6.09% (inactive).
`NS(=O)(=O)c1ccc(NCc2c(F)cccc2Cl)cc1`: the activation was 45.6% (active).
Under `COc1ccc(CC/C(C)=N\NC(N)=O)cc1` stands 16.2% (active).
Then `O=C(CCN1C(=O)/C(=C/c2cccs2)SC1=S)NNC(=O)c1cccc(O)c1`, with 7.19% (inactive); and `O=C(CSc1ccc(Cl)cc1)Nc1cccc(NC(=O)c2ccco2)c1`, with 9.78% (inactive); and `C=CCNc1nc2c(c(=O)[nH]c(=O)n2C)n1CCCc1ccccc1`, with 9.95% (inactive).
Under `O=C(CSc1nc2ccccc2s1)NNC(=S)Nc1ccccc1` stands 482% (active); under `Cc1ccc(C(=O)N/C(=C/c2ccc(-c3ccc([N+](=O)[O-])cc3)o2)C(=O)NCCCN(C)C)cc1`, 5.11% (inactive).
With `CN1C(=O)c2cccc3c(N)ccc(c23)C1=O`, the activation is 5.53% (inactive).
For the compound `CCCN1C(=O)c2ccccc2NC1c1ccc(O)c(OCC)c1` (centres undefined), the activation was 14.5% (active).
Then `C=CCNc1sc(C(=O)c2ccc(Br)s2)c(N)c1C#N`, with 98% (active); and `CC(C)OC(=O)CN1C(=O)S/C(=C/c2ccc(N3CCCCC3)o2)C1=O`, with 13% (active).
Under `Cc1cc(C)c(OCCOCCN2CCNCC2)c(C)c1` stands 7.52% (inactive); under `Cc1cc(C)c(C(N)=O)c(Nc2ccc(F)cc2)n1`, 1.65% (inactive).
Then `O=C(C1=NN(c2ccccc2)C2C(=O)N(c3ccccc3)C(=O)C12)c1ccccc1` (centres undefined), with 3.95% (inactive).
Take `O=C(Nn1cnnc1)c1cc([N+](=O)[O-])cc([N+](=O)[O-])c1`: the activation is 11.3% (inactive).
As for `Brc1ccc(-c2noc(-c3ccccn3)n2)o1`, the activation was 5.39% (inactive).
Under `N#CC1(C#N)CC(C=O)=C(N)C1(C#N)CC(=O)c1ccc(F)cc1` (centres undefined) stands 18.1% (active).
Under `COc1cc(N2CCCC2)c(OC)cc1/C=C(/C#N)c1cccc(Br)c1` stands 8.22% (inactive).
Take `CC1(C)CC2CC(C)(CN2CC(=O)C(C#N)c2ccccc2)C1` (centres undefined): the activation was 7.07% (inactive).
Under `COc1cccc2c1C(=O)c1c(O)c3c(c(O)c1C2=O)CC(O)(C(C)=O)CC3OC1CC(O)C(O)C(C)O1` (centres undefined) stands 75.5% (active); under `CCC(=O)Nc1ccc2c(c1)nc(CCN1CCN(C)CC1)n2C`, 56% (active); under `COC(=O)c1cc2c(C)c(C)c3ccccn3c-2c1C(=O)OC`, 5.27% (inactive).
Under `CC(CCc1ccc(O)cc1)NCCC(c1ccccc1)c1ccccc1` (centres undefined) stands 48.6% (active).
Regarding `CCOc1ccc(N(C)c2ccc(/C=C3/SC(=S)NC3=O)cc2)cc1`, the activation was 20.5% (active).
Under `CC(C)=CCC/C(C)=C/Cc1c(O)ccc(C(=O)/C=C/c2ccc(O)cc2)c1O` stands 563% (active); under `COc1cccc2c1C(=O)c1c(O)c3c(c(O)c1C2=O)CC(O)(C(C)=O)CC3OC1CC(N(C)C)C(O)C(C)O1` (centres undefined), 6.16% (inactive); under `O=S1(=O)CCOC[C@H](CC2CCCCC2)N1Cc1ccccc1`, 3.3% (inactive).
Then `C=CCN1C(=O)c2cccc3c(N4CCCCC4)ccc(c23)C1=O`, with 15.9% (active); and `CCN1C/C(=C/c2ccc(N3CCOCC3)cc2)C(=O)/C(=C/c2ccc(N3CCOCC3)cc2)C1`, with 4.14% (inactive).
Then `O/C=c1\ccc2cccc3nc(C(F)(F)F)nc1c23`, with 5010% (active); and `Cc1cc[n+](-c2[nH]c(=O)sc2/C=N/N=C(\[O-])c2ccccc2)cc1C`, with 22.1% (active); and `COc1ccccc1NC(=O)CC(=O)CSc1nnc(-c2ccc(C)cc2)n1-c1ccccc1`, with 3.38% (inactive).
Turning to `CCN(CC)Cc1c(O)ccc2c1O/C(=C\C=C\c1ccccc1)C2=O`, the activation is 13.5% (active).
Under `Cc1c(C)c2c(OCC(=O)N3CCC(O)CC3)cc3c(c2oc1=O)CCC(C)(C)O3` stands 3.89% (inactive).
Under `CN(C)C=NC(=O)c1cc(C(=O)c2ccccc2Cl)c[nH]1` stands 11% (inactive); under `CC(C)Sc1nc2ccc(Br)cc2[nH]1`, 56.5% (active); under `CC(=O)Nc1ccc(N=Cc2nc(-c3ccc(C)cc3)oc2O)cc1`, 33.1% (active).
Under `CCOC(=O)c1[nH]cnc1C(=O)Nc1ccccn1` stands 12.4% (active); under `CC(=O)c1nnn(-c2cccc(C#N)c2)c1C`, 1.86% (inactive); under `Cc1ccc(OCCCC(=O)NC2CCCCC2)cc1`, 4.78% (inactive).
With `O=C(OCCN1C(=O)c2cccc3c(N4CCOCC4)ccc(c23)C1=O)c1ccc(Cl)cc1`, the activation is 25.9% (active).
Under `Cc1ccc2[nH]c(C)c(/C=C/c3cc[n+](C)cc3)c2c1` stands 171% (active).
Then `Cc1c(O)c2c3c(cccc3c1O)C(=O)N(c1ccccc1)C2=O`, with 67.4% (active); and `COc1ccc(CCNC(=O)c2ccccc2OCc2c(C)noc2C)cc1`, with 7.09% (inactive).
Under `CC(=NNC(=O)c1ccncc1)c1ccc2ccccc2c1O` stands 6.88% (inactive).
On to `O=C(CCCN1C(=O)c2ccccc2C1=O)Nc1ccc(S(=O)(=O)N2CCCCC2)cc1`, for which the activation is 4.61% (inactive).
Under `CSc1cccc(NC(=O)c2ccc(Cl)nc2)c1` stands 15.5% (active).
Under `N#C/C(=C\c1c[nH]c2ccccc12)C(=O)Nc1ncc(Cc2ccc(Cl)cc2Cl)s1` stands 30.3% (active); under `O=c1cc(CN2CCCc3ccccc32)nc2sccn12`, 5.39% (inactive); under `O=C(O)CSc1nc2ccccc2nc1Cc1ccccc1F`, 413% (active).
Then `Fc1ccc(C2=CC(c3ccc(Br)o3)n3ncnc3N2)cc1` (centres undefined), with 5.63% (inactive); and `O=C(c1ccccc1)N1CCN(CC#CC2(O)CCCCC2)CC1`, with 8.87% (inactive).
On to `CCCOc1cc(N(CC)CC)ccc1/C=C(/C#N)c1nc2ccc(C)cc2[nH]1`, for which the activation is 30.9% (active).
Take `CCC1SC(=Nc2cccc(C)c2)NC1=O` (centres undefined): the activation is 143% (active).
Then `Cc1cccn2c(=O)c(/C=C3\SC(=S)N(CC(C)C)C3=O)c(NCCCOC(C)C)nc12`, with 111% (active).
Then `O=C(CN1CCN(c2ccccc2)CC1)Nc1cccc(C(F)(F)F)c1`, with 5.41% (inactive); and `C=CCOc1ccn(C)c(=O)n1`, with 12.1% (active); and `C=CCn1c(SCC(=O)Nc2nccs2)nnc1-c1ccco1`, with 7.96% (inactive).
Under `CC(C)(C)OC(=O)N1CCC(Cc2cc(-c3cccnc3)no2)(C(=O)O)CC1` stands 15.8% (active); under `Cc1ccsc1/C=C/C1=Cc2c(sc(NC(=O)CSc3n[nH]c(N)n3)c2C#N)C(C)(C)C1`, 6.84% (inactive).
Consider `CCn1c(O)c(/C=N/N=C/c2ccc(OC)cc2)c2cc(C3=NNC(=O)CC3)ccc21`, for which the activation was 20.9% (active).
Under `Cc1nc2oc(C(=O)c3ccccc3)c(N)c2c2c1COC(C)(C)C2` stands 744% (active); under `O=C1S/C(=C\c2ccc(N3CCOCC3)o2)C(=O)N1Cc1ccc(F)cc1`, 3.92% (inactive).

Source of the values: PubChem BioAssay AID504383 (The Scripps Research Institute Molecular Screening Center, 2011).
